# Source: ChEMBL document CHEMBL1123055, “Preparation of biologically active ristocetin derivatives: replacements of the 1'-amino group” (J Med Chem, 1985)
# What was measured:
# [1] = Association constant was evaluated towards synthetic peptidoglycan analogue Ac2-Lys-D-Ala-D-Ala; format: ADME
# Method in brief: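 Differential UV spectroscopy in tandem cells, 2 cm total path. Antibiotic at 50 μg/mL in 20 mM sodium citrate buffer pH 5.1, with 10% methanol for poorly water-soluble compounds. Ac2-Lys-D-Ala-D-Ala peptide added stepwise. Absorbance change followed at the wavelength of maximal change, and the association constant K_A derived from it.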
# Streptococcus pyogenes = assay: The antibacterial activity was evaluated as minimal inhibitory concentration (MIC) against Streptococcus pyogenes C203; format: functional
# Method in brief: (§1)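 Twofold agar dilution of compound in 10 mL brain heart infusion agar. Organisms grown 24 h, diluted 1/100, inoculum applied by multipoint replicator. Plates incubated at 35 °C (24 h per table footnote; 25 h per methods). MIC read as lowest inhibiting concentration, μg/mL. Ristocetin run as standard.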
# Staphylococcus aureus = assay: The antibacterial activity was evaluated as minimal inhibitory concentration (MIC) against Staphylococcus aureus Smith; format: functional; method in brief: as §1
# [2] = system: Staphylococcus epidermidis; assay: The antibacterial activity was evaluated as minimal inhibitory concentration (MIC) against Staphylococcus epidermis 3519; format: functional; method in brief: as §1
# Enterococcus faecalis = assay: The antibacterial activity was evaluated as minimal inhibitory concentration (MIC) against Streptococcus faecalis 10541; format: functional; method in brief: as §1
Structure (SMILES),K A [1] [M⁻¹],MIC (Streptococcus pyogenes) [µg/mL],MIC (Staphylococcus aureus) [µg/mL],MIC [2] [µg/mL],MIC (Enterococcus faecalis) [µg/mL]
COC(=O)[C@H]1NC(=O)[C@H]2NC(=O)[C@H](NC(=O)[C@@H]3NC(=O)[C@H]4NC(=O)[C@H](NC(=O)[C@H](N)c5ccc(O)c(c5)Oc5cc4cc(O)c5C)[C@H](O)c4ccc(cc4)Oc4cc3cc(c4O[C@H]3O[C@H](CO[C@H]4O[C@H](C)[C@@H](O)[C@@H](O)[C@@H]4O)[C@H](O)[C@H](O)[C@H]3O[C@H]3O[C@@H](CO)[C@@H](O)[C@@H](O)[C@H]3O[C@H]3OC[C@@H](O)[C@@H](O)[C@H]3O)Oc3ccc(cc3)[C@H]2O[C@@H]2C[C@@H](N)[C@@H](O)[C@@H](C)O2)c2ccc(O)c(c2)-c2c(O[C@@H]3O[C@H](CO)[C@@H](O)[C@@H](O)[C@@H]3O)cc(O)cc21,600000,1.56,12.5,25,6.2
COC(=O)[C@H]1NC(=O)C2NC(=O)[C@H](NC(=O)[C@@H]3NC(=O)[C@H]4NC(=O)[C@H](NC(=O)[C@@H](NC(C)=O)c5ccc(O)c(c5)Oc5cc4cc(O)c5C)[C@H](O)c4ccc(cc4)Oc4cc3cc(c4O)Oc3ccc(cc3)C2O)c2ccc(O)c(c2)-c2c(O)cc(O)cc21 (stereo not given in full),140000,3.1,6.2,6.2,6.2
COC(=O)[C@H]1NC(=O)C2NC(=O)[C@H](NC(=O)[C@@H]3NC(=O)[C@H]4NC(=O)[C@H](NC(=O)[C@@H](N)c5ccc(O)c(c5)Oc5cc4cc(O)c5C)[C@H](O)c4ccc(cc4)Oc4cc3cc(c4O)Oc3ccc(cc3)C2O)c2ccc(O)c(c2)-c2c(O)cc(O)cc21 (stereo not given in full),670000,3.1,3.1,3.1,3.1
COC(=O)[C@H]1NC(=O)C2NC(=O)[C@H](NC(=O)[C@@H]3NC(=O)[C@H]4NC(=O)[C@H](NC(=O)[C@H](N)c5ccc(O)c(c5)Oc5cc4cc(O)c5C)[C@H](O)c4ccc(cc4)Oc4cc3cc(c4O)Oc3ccc(cc3)C2O)c2ccc(O)c(c2)-c2c(O)cc(O)cc21 (stereo not given in full),20000,25,25,50,50
COC(=O)[C@H]1NC(=O)C2NC(=O)[C@H](NC(=O)[C@@H]3NC(=O)[C@H]4NC(=O)[C@H](NC(=O)[C@H](O)c5ccc(O)c(c5)Oc5cc4cc(O)c5C)[C@H](O)c4ccc(cc4)Oc4cc3cc(c4O)Oc3ccc(cc3)C2O)c2ccc(O)c(c2)-c2c(O)cc(O)cc21 (stereo not given in full),150000,6.2,12.5,12.5,6.2
COC(=O)[C@H]1NC(=O)C2NC(=O)[C@H](NC(=O)[C@@H]3NC(=O)[C@H]4NC(=O)[C@H](NC(=O)C(=O)c5ccc(O)c(c5)Oc5cc4cc(O)c5C)[C@H](O)c4ccc(cc4)Oc4cc3cc(c4O)Oc3ccc(cc3)C2O)c2ccc(O)c(c2)-c2c(O)cc(O)cc21 (stereo not given in full),560000,3.1,6.2,12.5,12.5
COC(=O)[C@H]1NC(=O)C2NC(=O)[C@H](NC(=O)[C@@H]3NC(=O)[C@H]4NC(=O)[C@H](NC(=O)/C(=N/O)c5ccc(O)c(c5)Oc5cc4cc(O)c5C)[C@H](O)c4ccc(cc4)Oc4cc3cc(c4O)Oc3ccc(cc3)C2O)c2ccc(O)c(c2)-c2c(O)cc(O)cc21 (stereo not given in full),960000,1.56,3.1,3.1,3.1
